# S100A4 inh HTS: blocks human S100A4 binding to myosin IIA peptide; P26447; S100A4/TAMRA-MyoIIA peptide fluorescence polarization; inhibition, % at 10.7 µM; hit rate 0.14% among 360,000; AID 652163;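 active = mean inhibition of at least 70% across replicates, with every replicate also reaching that level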
# Target sequence (P26447 whole entry, looked up): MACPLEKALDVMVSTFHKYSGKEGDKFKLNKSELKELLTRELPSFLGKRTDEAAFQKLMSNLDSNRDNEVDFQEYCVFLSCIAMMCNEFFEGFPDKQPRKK
#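 Test system: S100A4 monomer protein. Medium: HEPES buffer with Ca2+, pH 7.2. Reagent: fluorescent myosin IIA peptide, 5 nM. Compound dosing: single-point compound testing. Timing: 5 min between mix addition and reading. Benchmarks: DMSO neutral and TFP positive wells.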
# PGC1a acetyl inh: modulators of PGC1a acetylation | U2OS PGC1a acetylation, AlphaScreen anti-acetyl-lysine; with virally co-expressed GCN5 acetyltransferase | inhibition, % at 15.6 µM | hit rate 0.17% among 350,000 | AID 651687;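 active = every replicate shows inhibition of at least 40%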;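 note: 0% = neutral control wells and 100% = positive control wells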
# ARNT-TACC3 inh: ARNT/TACC3 interaction disruption | Q9Y6A5 | hit rate 0.66% among 390,000 | AlphaScreen His-ARNT PAS-B/GST-TACC3 binding, luminescence; TACC3 fragment carries E629A point mutation | inhibition, % at 9.99 µM;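 active = mean inhibition of replicates at least 50% and at least half of replicates each reaching 50%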;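 note: 0% = complete ARNT plus TACC3 wells and 100% = ARNT alone without TACC3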
# Ecoli rRNA inh: selective bacterial rRNA inhibition in E. coli; E. coli WT GFP vs humanized-ribosome RFP mutants, fluorescence, 24 h; hits give low values; DMSO median 0, no signal -100; GFP signal change (wild-type ribosome), % (no concentration beside the values); hit rate 1.6% among 350,000;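 active = significant combined selectivity score with lowered wild-type GFP, culture density cut under 30%, mutant RFP and density less affected; inactive = any of these conditions unmet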
# CASP6 VEID inh: blocks human caspase-6 cleavage activity. P55212. purified caspase-6, Z-VEID-R110 cleavage fluorescence. inhibition, % at 12.5 µM. hit rate 0.53% among 350,000. AID 686996;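 active = mean inhibition across replicates at least about 35%, with every replicate also reaching that limit, limit read from the data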;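 note: 0% = median of neutral control wells and 100% = no fluorescence left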
# Target sequence (P55212 24-179 limits assumed): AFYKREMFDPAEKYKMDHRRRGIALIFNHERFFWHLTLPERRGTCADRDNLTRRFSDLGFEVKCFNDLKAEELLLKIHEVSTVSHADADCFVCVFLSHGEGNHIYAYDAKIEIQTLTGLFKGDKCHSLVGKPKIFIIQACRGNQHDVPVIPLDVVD
# Target sequence (P55212 194-293 limits assumed): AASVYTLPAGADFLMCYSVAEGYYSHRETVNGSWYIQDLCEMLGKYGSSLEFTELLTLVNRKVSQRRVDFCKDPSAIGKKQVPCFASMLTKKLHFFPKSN
# ERAP1 HTS inh: ERAP1 (human) enzyme inhibition. inhibition, % at 10.7 µM. hit rate 0.15% among 340,000. Q9NZ08. recombinant ERAP1, Leu-AMC fluorescence, 60 min;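 active = mean replicate inhibition of at least 30%, or all replicates individually reaching that 30% level; inactive = mean below 30% and not every replicate reaching it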;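 note: 0% = neutral control wells and 100% = L-leucinethiol positive control wells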
# Numbers without * were called inactive; nt = no result given. This is a sample that favours compounds with a hit; in the whole collection about 2.4% have one here.
SMILES,S100A4 inh HTS,PGC1a acetyl inh,ARNT-TACC3 inh,Ecoli rRNA inh,CASP6 VEID inh,ERAP1 HTS inh
O=C(C1CC1)N1CC2(C1)[C@H](c1ccccc1)[C@@H](CO)N2Cc1ccccc1F,3.2,-10.1,nt,-0.5,0.7,0.4
CC=Cc1ccc2n(c1=O)C[C@@H]1[C@@H](CO)[C@H](C(=O)N3CCc4ccccc4C3)N(C)[C@H]21 (mixture of isomers),-0.4,nt,nt,4.5,-0.3,-5.8
CCC(=O)N1CCC2(CC1)CN(S(=O)(=O)c1ccccc1)[C@@H](CO)c1[nH]c3cc(OC)ccc3c12,-3.5,-7.8,nt,1.8,3.7,-2.9
O=C(NC(=S)NNC(=O)c1ccc(Cl)cc1Cl)c1cccnc1,nt,1.6,11.3,nt,nt,nt
COc1ccc2c3c(n(C)c2c1)[C@@H](CO)N(CC1CCOCC1)CC31CN(C(=O)c2cccc(F)c2)C1,nt,nt,nt,3.7,nt,nt
COc1ccc(/C=C(\NC(=O)c2ccc([N+](=O)[O-])cc2)C(=O)NCCCN2CCOCC2)cc1,-1.6,4.6,-0.4,-14.2*,-3.5,-8.5
CC(=O)N1CCc2c(sc(NC(=O)C3CCCCC3)c2C(N)=O)C1,-4.4,-13.3,5.7,-0.6,74.9*,0.9
CSc1ccccc1OCc1cc(C(=O)N[C@H]2CCCCNC2=O)no1,-11.8,nt,-4.2,-18.9*,-0.1,-1.3
CCCN1C[C@H](C)[C@H](OC)CN(C)C(=O)c2cc(NC(=O)NC3CCCCC3)ccc2OC[C@@H]1C,115.7*,nt,-15.1,-0.4,0.2,-0.3
Nc1ccc(C(=O)OCC(=O)N2CCc3ccccc3C2)cc1[N+](=O)[O-],-4.7,6.0,-1.9,-23.3*,19.2,6.7
CC1(C)CC(N2CCCC2)=CC(=[N+]2CCCC2)C1,4.0,nt,-15.1,-1.3,-4.0,63.5*
CCn1nnc(NC(=S)NC(=O)c2ccc(-c3cccc(Cl)c3)o2)n1,0.1,7.2,1.6,-21.4*,3.7,2.2
CCN1[C@@H]2c3ccc(C4=CCCCC4)c(=O)n3C[C@@H]2[C@@H](CO)[C@@H]1C(=O)OC,-11.4,nt,3.0,2.5,-5.7,0.5
COC1=C(Br)C(=O)c2nc(C)ccc2C1=O,0.1,2.7,nt,10.8,94.7*,-0.1
O=C(N[C@@H]1CC[C@H](CCNS(=O)(=O)c2ccc(Cl)cc2)O[C@@H]1CO)c1cccnc1,-7.8,-5.2,-2.4,4.4,-8.0,-0.1
CCn1c(=S)sc2c(=O)n(CC(=O)Nc3ccccc3)c(C)nc21,-8.3,-0.3,-3.1,2.8,-0.8,-0.5
Cc1cccc(NC(=O)CC23CC4CC(C2)CC(n2nnc(C)n2)(C4)C3)c1,-12.8,nt,-0.5,-22.6*,-3.3,-0.4
O=C(Nc1ccccc1Cl)c1ccc(C(=O)Nc2ccccc2Cl)cc1,5.4,nt,-9.4,8.3,1.0,2.2
Cc1c(C)c2c(OCC(=O)N3CCC(C(=O)O)CC3)cc3c(c2oc1=O)CCC(C)(C)O3,nt,9.3,45.1*,nt,nt,nt
Cc1ccc(S(=O)(=O)N2CCN(Cc3cccc(F)c3)CC2)cc1,-10.3,9.1,-4.6,-27.7*,0.2,5.3
C[C@@H]1CCCCO[C@@H](CN(C)C(=O)Nc2ccc(F)cc2)[C@H](C)CN([C@@H](C)CO)C(=O)c2cc(NC(=O)CCC(F)(F)F)ccc2O1,6.4,3.9,-0.2,1.9,-1.4,2.4
CN(C)CC(=O)Nc1ccc2c(c1)[C@H]1C[C@@H](CC(=O)NCc3ccncc3)O[C@@H](CO)[C@H]1O2,nt,3.4,nt,-0.8,nt,nt
Cc1cc([N+](=O)[O-])cc(/C=N\NC(=O)C2COc3ccccc3O2)c1O (stereo not drawn),-2.8,10.0,43.2*,-8.7,0.0,nt
COc1ccc(OC)c(S(=O)(=O)Nc2cccc3ccccc23)c1,-3.1,18.3,nt,-25.4*,2.3,-0.8
COc1ccc(N(C(=O)Nc2ccc(Cl)cc2)C2=NCCC2)cc1,-9.5,-2.2,-5.2,-36.0*,-0.1,-2.7
C=CCOc1ccc(CNc2ccc3[nH]c(=O)[nH]c3c2)cc1,-0.9,-7.2,1.1,-14.3*,7.9,-1.2
C[C@@H]1CN([C@@H](C)CO)C(=O)Cc2cc(NC(=O)CCN3CCOCC3)ccc2O[C@@H]1CN(C)C,127.9*,-5.9,-24.4,1.1,-0.5,2.5
O=C1OC(Oc2ccccc2)(c2ccccc2)c2ccccc21 (stereo not drawn),nt,-21.0,2.8,nt,nt,nt
